Data set [1] concerns the target T1, Cannabinoid receptor 2 (Homo sapiens, UniProt P34972). The data set is described as follows: Displacement of [3H]CP55940 from recombinant human CB2 receptor expressed in HEK293 cell membranes measured after 90 mins. The essentials: (§1)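 Membranes from HEK-293 cells stably expressing human recombinant CB1 (Bmax 2.5 pmol/mg protein) or CB2 (Bmax 4.7 pmol/mg protein). [3H]-CP-55,940 was used at 0.14 nM for CB1 (Kd 0.18 nM) and 0.084 nM for CB2 (Kd 0.31 nM), with increasing test concentrations, 90 min at 30 °C. Non-specific binding was set with 10 μM WIN 55212-2. Ki came from IC50 via Cheng–Prusoff; n ≥ 3, mean ± SEM. SI = CB1 Ki / CB2 Ki.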
A general note: In a radioligand displacement assay an active substance lowers the binding of a labelled ligand.

The target of a further data set is Cannabinoid receptor 1 (Homo sapiens, UniProt P21554). The data set is described as follows: Displacement of [3H]CP55940 from recombinant human CB1 receptor expressed in HEK293 cell membranes measured after 90 mins. The essentials:
as §1

Data set [2] addresses T1, Cannabinoid receptor 2. The data set is described as follows: Antagonist/inverse agonist activity at recombinant human CB2 receptor expressed in HEK293 cell membranes assessed as increase in NKH-477-induced cAMP accumulation measured after 30 mins by luminescence assay. The class given is functional, cell-based. (Cyclic AMP is a second messenger, typically raised through Gs and lowered through Gi signalling.)

The target of data set [3] is Cannabinoid receptor 1 (CB1) (Homo sapiens, UniProt P21554). In words: Displacement of [3H]CP55940 from recombinant human CB1 receptor expressed in HEK293 cell membranes at 10 uM measured after 90 mins relative to control. The following applies: probe [3H]CP55940.
Chain of Cannabinoid receptor 1 (CB1) (P21554 whole entry): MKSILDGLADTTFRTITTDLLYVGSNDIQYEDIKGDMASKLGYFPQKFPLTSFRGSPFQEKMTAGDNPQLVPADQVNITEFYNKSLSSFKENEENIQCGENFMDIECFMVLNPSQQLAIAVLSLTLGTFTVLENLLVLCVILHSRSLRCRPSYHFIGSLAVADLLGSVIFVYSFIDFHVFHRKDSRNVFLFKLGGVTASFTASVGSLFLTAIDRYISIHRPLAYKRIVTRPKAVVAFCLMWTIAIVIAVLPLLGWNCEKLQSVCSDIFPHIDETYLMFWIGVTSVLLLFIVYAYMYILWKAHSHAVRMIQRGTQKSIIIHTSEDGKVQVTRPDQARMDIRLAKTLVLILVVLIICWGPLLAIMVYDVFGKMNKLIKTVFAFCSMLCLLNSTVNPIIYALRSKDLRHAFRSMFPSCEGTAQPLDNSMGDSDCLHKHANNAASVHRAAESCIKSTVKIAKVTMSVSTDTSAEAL
In data set [4] the target is T1, Cannabinoid receptor 2. The data set is described as follows: Displacement of [3H]CP55940 from recombinant human CB2 receptor expressed in HEK293 cell membranes at 10 uM measured after 90 mins relative to control.
Data set [5] has as its target T1, Cannabinoid receptor 2. In words: Antagonist/inverse agonist activity at recombinant human CB2 receptor expressed in HEK293 cell membranes assessed as increase in NKH-477-induced cAMP accumulation preincubated followed by CB2 agonist JWH-133 addition and measured after 30 mins by luminescence assay. The class given is functional, cell-based.
A further data set is filed under the species Homo sapiens. In words: Selectivity index, ratio of Ki for displacement of [3H]CP55940 from recombinant human CB1 receptor expressed in HEK293 cell membranes to Ki for displacement of [3H]CP55940 from recombinant human CB2 receptor expressed in HEK293 cell membranes. The essentials:
as §1

Calls of active or inactive are those of the source. No cut-off for these calls is given here.

T1 sequence (P34972 whole entry): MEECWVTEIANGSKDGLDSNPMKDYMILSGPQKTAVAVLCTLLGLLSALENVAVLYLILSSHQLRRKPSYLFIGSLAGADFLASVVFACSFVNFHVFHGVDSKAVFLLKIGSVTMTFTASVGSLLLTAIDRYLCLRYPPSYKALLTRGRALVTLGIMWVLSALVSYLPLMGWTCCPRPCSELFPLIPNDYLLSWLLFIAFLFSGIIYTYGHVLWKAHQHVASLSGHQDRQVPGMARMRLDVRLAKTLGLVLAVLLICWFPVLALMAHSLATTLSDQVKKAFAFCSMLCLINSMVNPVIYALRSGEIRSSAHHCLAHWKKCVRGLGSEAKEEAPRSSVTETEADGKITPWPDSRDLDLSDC
Chain of Cannabinoid receptor 1 (P21554 whole entry): as the sequence (P21554 whole entry) above

The Ki is a measure of affinity in units of concentration, obtained from inhibition or displacement. Broadly, the inhibition is the relative decrease from the control value, in per cent. Regarding `CCCCn1c(Cc2ccc(Cl)c(Cl)c2)nc2cc(C(F)(F)F)ccc21`, the results for the Ki on Cannabinoid receptor 2 [1] and on Cannabinoid receptor 1 were 0.37 µM and 10 µM, respectively. Also, the outcome at Cannabinoid receptor 2 [2] and on Cannabinoid receptor 2 [5] was Active. In addition, the inhibition at 1.5 h, 10 µM in data set [3] is 53.9%. Moreover, at Cannabinoid receptor 2 [4], the inhibition came to 94.3%. Besides, the Ratio Ki in the data set filed under Homo sapiens was determined as 27.

Turning to `COCCn1c(Cc2ccc(Cl)c(Cl)c2)nc2cc(C(F)(F)F)ccc21`, the Ki at Cannabinoid receptor 2 [1] is 10 µM; at Cannabinoid receptor 1, > 10 µM. Also, the inhibition at 1.5 h, 10 µM in data set [3] was found to be 41.4%. For the same molecule, on Cannabinoid receptor 2 [4], the inhibition was 53.8%. In the data set listed under Homo sapiens, the Ratio Ki is > 1.

Turning to `CCN(CC)CCCn1c(Cn2nc3ccccc3n2)nc2cc(C(C)=O)ccc21`, the Ki on Cannabinoid receptor 2 [1] and on Cannabinoid receptor 1 was > 10 µM throughout. Moreover, in data set [3], the inhibition at 1.5 h, 10 µM was determined as 15%. The inhibition on Cannabinoid receptor 2 [4] was 17.5%.

For the molecule `Clc1ccc2c(c1)nc(Cn1nc3ccccc3n1)n2CC[C@@H]1CCCN2CCCC[C@H]12`, the Ki on Cannabinoid receptor 2 [1] and at Cannabinoid receptor 1 was > 10 µM in each case. Further, in data set [3], the inhibition at 1.5 h, 10 µM was found to be 17.6%. Besides, at Cannabinoid receptor 2 [4], the inhibition was found to be 10.1%.

Regarding `COc1ccc(Cc2nc3cc(C(F)(F)F)ccc3n2C[C@@H]2CCCN3CCCC[C@H]23)cc1`, the Ki on Cannabinoid receptor 2 [1] and at Cannabinoid receptor 1 was > 10 µM each time. Also, the inhibition at 1.5 h, 10 µM in data set [3] was determined as 5.5%. For the same molecule, at Cannabinoid receptor 2 [4], the inhibition came to 19.7%.

With `COc1ccc(Cc2nc3cc(C(C)=O)ccc3n2C[C@@H]2CCCN3CCCC[C@H]23)cc1`, the Ki at Cannabinoid receptor 2 [1] and at Cannabinoid receptor 1 was > 10 µM throughout. Besides, the inhibition at 1.5 h, 10 µM in data set [3] came out at 47.6%. In addition, the inhibition at Cannabinoid receptor 2 [4] is 15.6%.

On to `CCN(CC)CCn1c(-c2ccc(OC)cc2)nc2cc(C(F)(F)F)ccc21`, for which the inhibition constant Ki at Cannabinoid receptor 2 [1] and at Cannabinoid receptor 1 was > 10 µM in each case. For the same molecule, the inhibition at 1.5 h, 10 µM in data set [3] was found to be 1.95%. For the same molecule, the inhibition at Cannabinoid receptor 2 [4] is 46.9%.

In the case of `CCN(CC)CCCn1c(Cc2ccc(OC)cc2)nc2cc(C(F)(F)F)ccc21`, the inhibitory constant (Ki) on Cannabinoid receptor 2 [1] and on Cannabinoid receptor 1 was > 10 µM each time. Also, the inhibition at 1.5 h, 10 µM in data set [3] is 19.2%. Moreover, the inhibition on Cannabinoid receptor 2 [4] came out at 16.8%.
